Data reported in PMC8248128 (International Journal of Cancer, 2021).
“And” between values parts separate entries of the source, which are not always exact repeats. Identical values can stand only once.

Columns and labels:
Carboplatin = type: in vivo, human; conditions: Cycle 1 day 1, plasma ultrafiltrate, target AUC 4, N=21 (dose‐level 1‐4)
Outline: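 Platinum from carboplatin measured in plasma and plasma ultrafiltrate by ICPMS with iridium internal standard. Carboplatin was given as a 30-min IV infusion on Day 1, dosed by Calvert formula (Cockcroft-Gault GFR), alongside oral olaparib BID from Day 0. Blood (4 mL) was sampled 0.25, 0.5, 1, 2, 4, 6, 8, 10, 24 and 48 h post-infusion. AUC0-48 calculated.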

[1] = 3 + 3 dose‐escalation: dose‐limiting toxicity; type: in vivo, human; conditions: patients with advanced cancer
[2] = once per 21‐day cycle with olaparib capsules 400 mg BID Day 1 to 7; cited from earlier work
[3] = Olaparib pharmacokinetics in human plasma; type: in vivo; conditions: Cycle 1 day 0, dose‐level 3 (MTD), olaparib 75 mg tablets, N=6, plasma
[4] = test system: PAR levels (balance of PARP and PARG activity) in peripheral blood mononuclear cells; assay: Radiation‐enhanced‐PAR pharmacodynamic assay; type: in vivo, human; conditions: Day 8 vs before treatment, lowest dose‐level (25 mg olaparib BID), ex vivo 8 Gy
Outline: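 Venous blood (16 mL, mononuclear cell preparation citrate tubes) was drawn pre-dose Day 0 and Day 8 of cycle 1; olaparib BID from Day 0, carboplatin AUC 3 mg*min/mL IV Day 1 at this level. Three independent samples of 2 × 10⁶ PBMCs were irradiated ex vivo with 8 Gy on ice, then held 1 h on ice. PAR was quantified by HT-PARP in vivo pharmacodynamics Assay II (NCI protocol). Reduction = ([Day 0 − Day 8]/Day 0) × 100%.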

[5] = tablet 300 mg vs capsule 400 mg; cited from earlier work

Structure (SMILES) | Carboplatin AUC0-48 (mean) (Carboplatin) | Maximum tolerable dose (MTD), carboplatin part (target AUC) ([1]; carboplatin d1/d22 with olaparib tablets 75 mg BID, two cycles) | MTD, carboplatin part (target AUC) [2] | Maximum tolerable dose (MTD), olaparib part ([1]; olaparib tablets continuously with carboplatin AUC 4 mg*min/mL d1/d22, two cycles) | Olaparib AUC0-12 (mean) [3] | Relative reduction in PAR levels in PBMCs [4] | AUC of the tablet formulation (300 mg) higher than the capsule formulation (400 mg) [5]
N.N.O=C([O-])C1(C(=O)[O-])CCC1.[Pt+2] [carboplatin] | 5.10 mg·min/mL and 5.1 mg·min/mL and 5 mg·min/mL | 4 mg·min/mL | 5 mg·min/mL |  |  |  | 
O=C(c1cc(Cc2n[nH]c(=O)c3ccccc23)ccc1F)N1CCN(C(=O)C2CC2)CC1 [olaparib] |  |  |  | 75 mg BID | 15500 ng·h/mL | 97.5% ± 0.1% | 13%
